# From ChEMBL document CHEMBL4732169, “Design and synthesis of mycobacterial pks13 inhibitors: Conformationally rigid tetracyclic molecules” (Eur J Med Chem, 2021)
# Tests used:
# [1] = test system: Mycobacterium tuberculosis; assay: Antitubercular activity against Mycobacterium tuberculosis H37Rv assessed as bacterial growth inhibition incubated for 4 days by MABA assay; type: functional; conditions: time 4 day
# [2] = test system: Mycobacterium tuberculosis; assay: Binding affinity to wild type Mycobacterium tuberculosis Pks13-TE expressed in Escherichia coli BL21(DE3)pLysS assessed as change in melting temperature at protein to compound molar ratio of 1:5 incubated for 30 mins by nanoDSF assay
# Method in brief: (§1)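 Recombinant N-Mbp-His-tagged Pks13-TE domain of Mtb Pks13 (Rv3800c), expressed in E. coli BL21(DE3)pLysS after 0.5 mM IPTG induction and purified to >95%. Protein was incubated with compound (stock in DMSO) in 100 mM NaCl, 20 mM Tris-HCl pH 8.0 for 30 min, with a DMSO blank. nanoDSF ramp 30–90 °C at 2 °C/min, read as the F350/F330 ratio. Tm shift averaged from three measurements.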
# [3] = test system: Mycobacterium tuberculosis; assay: Binding affinity to wild type Mycobacterium tuberculosis Pks13-TE expressed in Escherichia coli BL21(DE3)pLysS assessed as change in melting temperature at protein to compound molar ratio of 1:10 incubated for 30 mins by nanoDSF assay; method in brief: as §1
# Vero = assay: Cytotoxicity against African green monkey Vero cells incubated for 72 hrs in DEME medium; type: cell-based; conditions: Chlorocebus sabaeus
# [4] = Selective index, ratio of CC50 for African green monkey Vero cells to IC50 for Mycobacterium tuberculosis H37Rv
# Method in brief: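 Vero (African green monkey kidney) cytotoxicity measured by alamar blue assay to give IC50. SI calculated as IC50(Vero)/MIC(H37Rv).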
# [5] = test system: Mycobacterium tuberculosis; assay: Antitubercular activity against drug susceptible Mycobacterium tuberculosis V4207 by MABA assay; type: functional
# Method in brief: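 Microplate alamar blue assay (MABA) against each Mtb strain, either H37Rv or a clinical isolate (drug-susceptible, MDR or XDR). MIC taken as the lowest concentration giving at least 90% reduction of the bacterial growth signal. Each value is the average of three individual measurements.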
# [6] = test system: Mycobacterium tuberculosis; assay: Inhibition of Mycobacterium tuberculosis Pks13-TE using 4-MUH as substrate by measuring fluorescence product for every 10 mins for 60 mins
# Method in brief: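 Pks13-TE thioesterase activity measured with the fluorogenic substrate 4-methylumbelliferyl heptanoate at 20 µM final, in 0.1 M Tris-HCl pH 7.0. Compound was serially diluted from 20 µM down to about 0.0195 µM, or DMSO was added. Points were run in triplicate and averaged to build concentration-response curves for IC50.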
# [7] = test system: Mycobacterium tuberculosis; assay: Potency index, ratio of MIC for TAM16 to MICfor test compound for antitubercular activity against Mycobacterium tuberculosis H37Rv assessed as bacterial growth inhibition incubated for 4 days by MABA assay; type: functional; conditions: time 4 day
# Staphylococcus aureus = assay: Antibacterial activity against Staphylococcus aureus Newman assessed as inhibition of bacterial growth measured after 18 hrs by two fold serial dilution method; type: functional
# Method in brief: (§2)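 Bacteria grown overnight at 37 °C in TSB without antibiotics. Compound in DMSO was serially diluted two-fold to final […] and mixed with an equal volume of bacteria. MIC was read after 18 h at 37 °C; three experiments per condition.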
# Bacillus subtilis = assay: Antibacterial activity against Bacillus subtilis168 assessed as inhibition of bacterial growth measured after 18 hrs by two fold serial dilution method; type: functional; conditions: subsp. subtilis str. 168; method in brief: as §2
# Escherichia coli [8] = assay: Antibacterial activity against Escherichia coli AB1157 assessed as inhibition of bacterial growth measured after 18 hrs by two fold serial dilution method; type: functional; method in brief: as §2
# Escherichia coli [9] = assay: Antibacterial activity against Escherichia coli DH5-alpha assessed as inhibition of bacterial growth measured after 18 hrs by two fold serial dilution method; type: functional; method in brief: as §2
smiles,measurement,setting,value
O=c1oc2ccccc2c2sc3ccc(O)c(CN4CCCCC4)c3c12,MIC=<90,[1],1 µg/mL
same,ΔTm,[2],7.9 °C
same,ΔTm,[3],9.1 °C
COc1ccc2c(c1)[nH]c(=O)c1c2oc2ccc(O)c(CN3CCCCC3)c21,MIC=<90,[1],0.25 µg/mL
same,IC50,Vero,64 µg/mL
same,Ratio CC50/IC50,[4],256
same,ΔTm,[2],8.7 °C
same,ΔTm,[3],9 °C
CC1COc2c(N3CCN(C)CC3)c(F)cc3c(=O)c(C(=O)O)cn1c23 (stereo not drawn) [OFLOXACIN],MIC=<90,[5],0.5 µg/mL
CCOC(=O)c1c(-c2ccccc2)oc2ccc(O)c(CN3CCCCC3)c12,MIC=<90,[1],2 µg/mL
same,INH,[6],4.6 µM
O=c1[nH]c2cc(Br)ccc2c2oc3ccc(O)c(CN4CCCCC4)c3c12,MIC=<90,[1],0.5 µg/mL
same,IC50,Vero,64 µg/mL
same,Ratio CC50/IC50,[4],128
O=c1[nH]c2ccc(Br)cc2c2oc3ccc(O)c(CN4CCCCC4)c3c12,MIC=<90,[1],32 µg/mL
O=c1[nH]c2ccc(O)cc2c2oc3ccc(O)c(CN4CCCCC4)c3c12,MIC=<90,[1],1 µg/mL
same,IC50,Vero,16 µg/mL
same,Ratio CC50/IC50,[4],16
same,ΔTm,[2],7.4 °C
same,ΔTm,[3],8.5 °C
O=c1oc2ccccc2c2oc3ccc(O)c(CN4CCCCC4)c3c12,MIC=<90,[1],0.125 µg/mL
CCNC(=O)c1c(-c2ccc(F)cc2)oc2ccc(O)c(CN3CCCCC3)c12,MIC=<90,[1],4 µg/mL
O=c1oc2cc(O)ccc2c2oc3ccc(O)c(CN4CCCCC4)c3c12,MIC=<90,[1],0.0039 µg/mL
same,Ratio,[7],8
NNC(=O)c1ccncc1 [ISONIAZID],MIC=<90,[5],0.04 µg/mL
O=c1[nH]c2c(F)cccc2c2oc3ccc(O)c(CN4CCCCC4)c3c12,MIC=<90,[1],0.5 µg/mL
O=c1[nH]c2cc(Cl)ccc2c2oc3ccc(O)c(CN4CCCCC4)c3c12,MIC=<90,[1],0.5 µg/mL
same,IC50,Vero,32 µg/mL
same,Ratio CC50/IC50,[4],64
CCNC(=O)c1c(-c2ccccc2)oc2ccc(O)c(CN3CCCCC3)c12,MIC=<90,[1],4 µg/mL
COc1ccc2[nH]c(=O)c3c(oc4ccc(O)c(CN5CCCCC5)c43)c2c1,MIC=<90,[1],4 µg/mL
O=c1[nH]c2cc(O)ccc2c2oc3ccc(O)c(CN4CCCCC4)c3c12,MIC=<90,[1],0.0313 µg/mL
same,MIC=<90,[5],0.0313 µg/mL
same,IC50,Vero,4 µg/mL
same,Ratio CC50/IC50,[4],64
same,MIC,Staphylococcus aureus,> 25 µg/mL
same,MIC,Bacillus subtilis,> 25 µg/mL
same,MIC,Escherichia coli [8],> 25 µg/mL
same,MIC,Escherichia coli [9],> 25 µg/mL
same,ΔTm,[2],7.5 °C
same,ΔTm,[3],9.4 °C
same,INH,[6],0.58 µM
CO[C@H]1/C=C/O[C@@]2(C)Oc3c(C)c(O)c4c(O)c(c(/C=N/N5CCN(C)CC5)c(O)c4c3C2=O)NC(=O)/C(C)=C\C=C\[C@H](C)[C@H](O)[C@@H](C)[C@@H](O)[C@@H](C)[C@H](OC(C)=O)[C@@H]1C [RIFAMPIN],MIC=<90,[5],0.0625 µg/mL
CNC(=O)c1c(-c2ccc(O)cc2)oc2ccc(O)c(CN3CCCCC3)c12,MIC=<90,[1],0.0313 µg/mL
C[C@H]1COc2c(N3CCN(C)CC3)c(F)cc3c(=O)c(C(=O)O)cn1c23.C[C@H]1COc2c(N3CCN(C)CC3)c(F)cc3c(=O)c(C(=O)O)cn1c23.O [LEVOFLOXACIN],MIC=<90,[5],0.125 µg/mL
O=c1[nH]c2cc(F)ccc2c2oc3ccc(O)c(CN4CCCCC4)c3c12,MIC=<90,[1],0.5 µg/mL
same,IC50,Vero,16 µg/mL
same,Ratio CC50/IC50,[4],32
COc1cc2c(cc1C(=O)N1CCCCC1)oc1c3ccccc3oc(=O)c21,MIC=<90,[1],>64 µg/mL
O=c1[nH]c2c(Cl)cccc2c2oc3ccc(O)c(CN4CCCCC4)c3c12,MIC=<90,[1],1 µg/mL
CCOC(=O)c1c(-c2ccccc2)oc2cc(C(=O)N3CCCCC3)c(OC)cc12,MIC=<90,[1],>64 µg/mL
CN(C)[C@@H]1C(O)=C(C(N)=O)C(=O)[C@@]2(O)C(O)=C3C(=O)c4c(O)cccc4[C@@](C)(O)[C@H]3C[C@@H]12 [TETRACYCLINE],MIC,Staphylococcus aureus,0.2 µg/mL
same,MIC,Bacillus subtilis,> 25 µg/mL
same,MIC,Escherichia coli [8],1.56 µg/mL
same,MIC,Escherichia coli [9],0.78 µg/mL
CCOC(=O)c1c(-c2ccccc2)oc2ccc(OC)c(C(=O)N3CCCCC3)c12,MIC=<90,[1],>64 µg/mL
CCOC(=O)c1c(-c2ccccc2)sc2ccc(O)c(CN3CCCCC3)c12,MIC=<90,[1],16 µg/mL
same,ΔTm,[2],3.2 °C
same,ΔTm,[3],3.3 °C
O=c1[nH]c2ccc(Cl)cc2c2oc3ccc(O)c(CN4CCCCC4)c3c12,MIC=<90,[1],1 µg/mL
COc1ccc2oc3c4ccccc4oc(=O)c3c2c1C(=O)N1CCCCC1,MIC=<90,[1],>64 µg/mL
O=c1oc2ccccc2c2oc3cc(Br)c(O)c(CN4CCCCC4)c3c12,MIC=<90,[1],>64 µg/mL
CCOC(=O)c1c(-c2ccccc2)oc2cc(Br)c(O)c(CN3CCCCC3)c12,MIC=<90,[1],32 µg/mL
CCOC(=O)c1c(-c2ccccc2)[nH]c2ccc(O)c(CN3CCCCC3)c12,MIC=<90,[1],>32 µg/mL
O=c1[nH]c2ccccc2c2oc3ccc(O)c(CN4CCCCC4)c3c12,MIC=<90,[1],0.25 µg/mL
same,ΔTm,[2],9.6 °C
same,ΔTm,[3],10.2 °C
NC[C@H]1O[C@H](O[C@H]2[C@H](O)[C@@H](O[C@H]3O[C@H](CO)[C@@H](O)[C@H](N)[C@H]3O)[C@H](N)C[C@@H]2N)[C@H](O)[C@@H](O)[C@@H]1O [KANAMYCIN],MIC=<90,[5],2 µg/mL
same,MIC,Staphylococcus aureus,2.34 µg/mL
same,MIC,Bacillus subtilis,9.39 µg/mL
same,MIC,Escherichia coli [8],9.39 µg/mL
same,MIC,Escherichia coli [9],2.34 µg/mL
CCNC(=O)c1c(-c2ccc(OC)cc2)oc2ccc(O)c(CN3CCCCC3)c12,MIC=<90,[1],2 µg/mL
O=c1oc2ccccc2c2[nH]c3ccc(O)c(CN4CCCCC4)c3c12,MIC=<90,[1],32 µg/mL
same,ΔTm,[2],0.8 °C
same,ΔTm,[3],3.1 °C
CN[C@H](CC(C)C)C(=O)N[C@H]1C(=O)N[C@@H](CC(N)=O)C(=O)N[C@H]2C(=O)N[C@H]3C(=O)N[C@H](C(=O)N[C@H](C(=O)O)c4cc(O)cc(O)c4-c4cc3ccc4O)[C@H](O)c3ccc(c(Cl)c3)Oc3cc2cc(c3O[C@@H]2O[C@H](CO)[C@@H](O)[C@H](O)[C@H]2O[C@H]2C[C@](C)(N)[C@H](O)[C@H](C)O2)Oc2ccc(cc2Cl)[C@H]1O [VANCOMYCIN],MIC,Staphylococcus aureus,0.39 µg/mL
same,MIC,Bacillus subtilis,> 25 µg/mL
same,MIC,Escherichia coli [8],> 25 µg/mL
same,MIC,Escherichia coli [9],> 25 µg/mL
O=c1[nH]c2ccc(F)cc2c2oc3ccc(O)c(CN4CCCCC4)c3c12,MIC=<90,[1],1 µg/mL
same,IC50,Vero,16 µg/mL
same,Ratio CC50/IC50,[4],16
